From PubChem
PDI inh – inhibitors of human PDI, primary screen, biochemical, turbidity, single point, plate reader. hit rate 0.052% among 350,000. inhibition, % at 10 µM. PDI insulin aggregation turbidity, A650, 90 min. AID 588391, 2011;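 active = mean inhibition across replicates of 30% or more, whatever share of single replicates reach that level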
SIRT5 inh – SIRT5 desuccinylase inhibitors, primary screen, biochemical, fluorescence imaging, single point, set 5. Purified SirT5, succinyl-peptide AMC, trypsin-coupled fluorescence. inhibition, % at 15 µM. hit rate 1.1% among 330,000; in the data active = inhibition above about 15%
S100A4 inh HTS – inhibitors of S100A4-myosin IIA peptide binding, primary screen, biochemical, fluorescence polarization, TAMRA-MyoIIA peptide | inhibition, % at 10.7 µM | AID 652163, 2013 | hit rate 0.14% among 360,000;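 active = mean inhibition of at least 70% across replicates, with every replicate also reaching that level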
Target sequence (P26447 whole entry, looked up): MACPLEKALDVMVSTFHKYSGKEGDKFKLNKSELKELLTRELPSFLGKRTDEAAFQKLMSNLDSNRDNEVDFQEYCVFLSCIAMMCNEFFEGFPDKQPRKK
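Material: S100A4 monomer protein / Buffer or medium: 50 mM HEPES pH 7.2, 10 mM CaCl2, 100 mM KCl / Times: 5 min incubation before reading / Benchmarks: neutral control DMSO, positive control TFP / Reagent: labelled myosin peptide probe, 5 nM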
INS-1E GSIS act – GLuc luminescence reporter in INS-1E cells, primary screen for activators of glucose-dependent secretion of insulin; AID 743287, 2014; hit rate 0.61% among 370,000; activation, % at 16.6 µM; INS-1E GLuc reporter insulin secretion, 2-3 h;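 active = lowest replicate activation of at least 40%, so every replicate reaches that level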;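 also: 0% = median of neutral control wells and 100% = median of IBMX positive control wells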
ERp5 block – inhibitors of ERp5-driven insulin aggregation, primary screen, biochemical, turbidity, absorbance 650 nm, single point; Protein disulfide-isomerase A6 (Homo sapiens), Q15084; 90 min; inhibition, % at 9.99 µM; hit rate 0.05% among 350,000; AID 651711, 2012;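 active = mean replicate inhibition above about 25%, with every replicate also reaching it, limit read from the data, passing the limit was not always enough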
Target sequence (Q15084 whole entry, looked up): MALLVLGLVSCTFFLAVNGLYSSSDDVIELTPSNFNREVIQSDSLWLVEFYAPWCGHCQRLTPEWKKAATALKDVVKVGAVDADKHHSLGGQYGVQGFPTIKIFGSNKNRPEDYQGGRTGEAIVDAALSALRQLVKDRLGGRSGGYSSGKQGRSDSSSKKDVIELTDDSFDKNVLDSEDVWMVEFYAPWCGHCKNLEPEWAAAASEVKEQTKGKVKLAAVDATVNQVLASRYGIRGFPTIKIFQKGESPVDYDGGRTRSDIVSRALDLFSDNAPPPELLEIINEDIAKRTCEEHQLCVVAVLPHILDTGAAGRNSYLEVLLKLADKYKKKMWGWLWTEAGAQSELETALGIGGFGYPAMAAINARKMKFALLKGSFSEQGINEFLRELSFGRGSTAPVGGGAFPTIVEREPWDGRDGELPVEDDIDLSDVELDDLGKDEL
Starred values were filed as active, the others as inactive; ? = inconclusive; . = no result given. Rows were chosen to be rich in hits. Some 1.5% of all compounds tested hit in one or more screens of this group.

SMILES	PDI inh	SIRT5 inh	S100A4 inh HTS	INS-1E GSIS act	ERp5 block
O=C(c1cccc([N+](=O)[O-])c1)c1ccccn1	0.9	-3.8	-4.8	37.4	1.7
O=C(c1ccncc1)N1C[C@@H]2[C@H](c3ccccc31)[C@H](CO)N2C(=O)Nc1cccc(F)c1	.	18.0*	-3.0	-0.8	-3.0
CN1CCc2c(sc(NC(=O)C3COc4ccccc4O3)c2C(N)=O)C1 (stereo not drawn)	-2.6	1.5	105.6*	8.5	-6.3
Cc1ccc(S(=O)(=O)N[C@H]2CC[C@H](CC(=O)N3CCC(Cc4ccccc4)CC3)O[C@H]2CO)cc1	.	-0.9	0.3	-29.8	-2.2
O=C(C[C@@H]1C=C[C@@H](NC(=O)C2CCC2)[C@@H](CO)O1)NCCCN1CCOCC1	.	-1.3	5.6	5.5	-2.7
COc1ccc(C(=O)Nc2ccccc2C(=O)NCc2cccnc2)cc1OC	-2.6	0.8	11.5	40.9*	17.6
F[B-](F)(F)COCc1ccccc1Br	-9.0	-5.4	0.6	55.7*	-4.8
CCCN1C[C@H](C)[C@@H](OC)CN(C)C(=O)c2cc(NS(=O)(=O)c3ccccc3)ccc2OC[C@H]1C	.	31.5*	-1.3	8.9	9.5
Cc1noc(C)c1S(=O)(=O)Nc1ccc2c(c1)C(=O)N([C@@H](C)CO)C[C@@H](C)[C@H](CN(C)C(=O)Nc1ccc(F)cc1)O2	.	.	.	-0.2	.
COc1ccc(S(=O)(=O)Nc2ccc3c(c2)CC(=O)N([C@H](C)CO)C[C@@H](C)[C@@H](CN(C)C(=O)NC(C)C)O3)cc1	.	-4.1	9.5	9.5	4.2
C/C=C/c1ccc2c(c1)O[C@@H](CN(C)C(=O)c1ccccc1F)[C@@H](C)CN([C@H](C)CO)S2(=O)=O	.	-3.1	7.3	-7.3	3.7
COc1ccc(CCC(=O)NC2CCC(C)CC2)cc1 (stereo not drawn)	9.4	-3.0	3.3	77.2*	0.2
C[C@@H]1CN([C@H](C)CO)S(=O)(=O)c2ccc(C#Cc3cccc(F)c3)cc2O[C@@H]1CN(C)S(=O)(=O)c1ccccc1F	.	18.4*	1.2	-18.9	6.1
COc1cc(C(=O)C(=O)c2ccc(OC)c(OC)c2)ccc1O	3.4	3.4	-2.9	44.5*	13.2
CC(C)C#Cc1cnc2c(c1)C(=O)N([C@H](C)CO)C[C@@H](C)[C@@H](CN(C)S(=O)(=O)c1cn(C)cn1)O2	.	-2.6	10.2	19.5	-2.9
C[C@@H]1CN([C@@H](C)CO)C(=O)c2cc(NS(=O)(=O)c3ccc(Cl)cc3)ccc2O[C@@H](C)CCCCO[C@@H]1CN(C)C(=O)Cc1ccccc1	.	5.0	2.5	-24.7	-1.2
Cc1cccc(C)c1NC(=O)N1CC=CCC1	-8.2	-2.0	-3.5	-5.5	0.9
COc1cccc(NC(=O)N(C)C[C@@H]2OCc3ccccc3-c3c(n(C)c4ccccc34)C(=O)N([C@@H](C)CO)C[C@@H]2C)c1	.	4.9	97.1*	-19.4	1.8
O=C(Nc1ccc(CN2CCOCC2)cc1)c1ccc(Cl)cc1Cl	14.6	18.0*	-2.3	-1.5	0.4
CCSC1=N/C(=C\c2ccc3c(c2)OCO3)C(=O)S1	-7.7	.	.	-9.0	.
CN(C)CCCNC(=O)C[C@H]1CC[C@@H]2[C@@H](COc3ccc(NC(=O)c4ccccc4F)cc3C(=O)N2C)O1	.	0.7	-4.1	6.9	0.8
O=C(NC1CCCC1)[C@@H]1[C@@H](CO)[C@@H]2Cn3c(cccc3=O)[C@@H]2N1C(=O)NC1CCCC1	.	1.2	-1.9	4.9	2.2
COc1ccc(N2CCN(C(=O)[C@H](C)NC(=O)c3ccccc3Cl)CC2)cc1	2.8	-2.5	-0.7	23.4	3.8
COc1ccc(C2CC(c3ccccc3)=NN2c2ccc(S(N)(=O)=O)cc2)cc1OC (stereo not drawn)	1.3	-65.0	-6.7	4.4	2.0
CO[C@@H]1CC[C@@H]2CCN(C)C(=O)[C@@H](C)N(C)C(=O)c3cc(C#N)ccc3OC[C@H]1O2	.	-5.7	-10.5	14.1	5.7
SMILES	PDI inh	SIRT5 inh	S100A4 inh HTS	INS-1E GSIS act	ERp5 block
C[C@H]1CN([C@@H](C)CO)C(=O)c2cc(-c3ccc(F)cc3)cnc2O[C@H]1CN(C)CC1CCCCC1	.	2.7	0.8	-1.8	-3.1
C[C@@H]1CCCCO[C@@H](CN(C)Cc2ccc(Cl)c(Cl)c2)[C@H](C)CN([C@@H](C)CO)C(=O)c2cc(NS(=O)(=O)c3cccs3)ccc2O1	.	25.1*	-0.1	-15.5	-4.9
COc1ccc(-c2ccc([C@@H]3[C@@H](CO)N(C(=O)NC4CCCC4)[C@H]3C#N)cc2)cc1	.	2.6	-4.1	9.8	0.1
COc1ccc(S(=O)(=O)N2CCCCCC2)cc1C(=O)N(C)CC(=O)Nc1ccc(F)cc1	-2.9	20.5*	-0.2	-51.4	8.8
COc1ccc(C#Cc2cnc3c(c2)C(=O)N([C@@H](C)CO)C[C@H](C)[C@H](CN(C)C)O3)cc1	.	-1.1	-6.5	3.9	0.8
CCC(=O)N(C)C[C@@H]1Oc2ncc(-c3ccc(F)cc3)cc2C(=O)N([C@@H](C)CO)C[C@H]1C	.	-0.1	6.2	12.6	10.9
C[C@H]1CN([C@@H](C)CO)S(=O)(=O)c2ccc(C#Cc3ccc(F)cc3)cc2O[C@H]1CN(C)CC1CC1	.	10.1	0.0	2.4	?
Cc1cc(Br)cc(Cl)c1OC(=O)c1ccncc1	-14.1	0.7	0.3	94.4*	-0.8
Cc1ccc(C)c(S(=O)(=O)Nc2ccccc2C(=O)Nc2ccc(S(=O)(=O)Nc3ncccn3)cc2)c1	10.8	18.7*	-12.2	-9.9	9.7
C[C@@H]1CCCCO[C@H](CN(C)Cc2ccc(C(F)(F)F)cc2)[C@@H](C)CN([C@@H](C)CO)C(=O)c2cc(NS(=O)(=O)c3cccs3)ccc2O1	.	16.5*	-15.4	-17.7	2.8
Cc1ccc(S(=O)(=O)Nc2ccc3c(c2)C(=O)N([C@@H](C)CO)C[C@H](C)[C@H](CN(C)S(C)(=O)=O)OCCCC[C@@H](C)O3)cc1	.	2.7	-5.3	4.3	-3.8
O=C(Cc1ccccc1)c1ccc(O)cc1	2.2	17.7*	-3.1	-8.5	3.1
CN(C)CC(=O)N[C@H]1CC[C@@H](CC(=O)NCc2ccc(Cl)cc2)O[C@@H]1CO	.	5.9	82.4*	9.6	-4.6
O=C(C1CCOCC1)N1CC2(C1)[C@@H](c1ccccc1)[C@@H](CO)N2CCC(F)(F)F	.	26.2*	3.6	-2.8	0.0
COc1ccc(S(=O)(=O)Nc2ccc3c(c2)CC(=O)N([C@@H](C)CO)C[C@@H](C)[C@H](CN(C)S(=O)(=O)c2ccc(C)cc2)O3)cc1	.	18.5*	-2.2	-1.6	-13.3
O=C(c1ccco1)N1CCN(C2CN(Cc3ccccc3)S(=O)(=O)C2)CC1 (stereo not drawn)	.	-0.8	-4.2	47.2*	-2.7
CCCCC[C@@H](/C=C/C1C(=O)C=C[C@H]1C/C=C\CCCC(=O)OC)OC(C)=O (stereo partly drawn)	8.3	3.3	-7.0	46.4*	1.8
CO[C@H]1CN(C)C(=O)c2cc(C#N)ccc2OC[C@@H]2O[C@H](CC[C@H]2OC)CCN(C)C(=O)[C@@H]1C	.	-1.6	4.7	-1.0	-0.6
